Test [1] can be described thus: Inhibition of recombinant Schistosoma mansoni NACE using 1, N6-etheno NAD+ as substrate by fluorometric analysis. In short, it runs like this:
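Continuous fluorometric read of recombinant SmNACE turning over ε-NAD+ to ε-ADP-ribose (ex 310 nm, em 410 nm), at 37 °C in 10 mM potassium phosphate pH 7.4 with 0.05% (w/v) emulphogen. Initial rates are taken at 6 inhibitor concentrations. IC50 comes from non-linear regression of residual activity against log[inhibitor]. Values are means of three independent determinations.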

The target of test [2] is T1, ADP-ribosyl cyclase/cyclic ADP-ribose hydrolase 1 (Homo sapiens, UniProt P28907).
T1 sequence (P28907 whole entry): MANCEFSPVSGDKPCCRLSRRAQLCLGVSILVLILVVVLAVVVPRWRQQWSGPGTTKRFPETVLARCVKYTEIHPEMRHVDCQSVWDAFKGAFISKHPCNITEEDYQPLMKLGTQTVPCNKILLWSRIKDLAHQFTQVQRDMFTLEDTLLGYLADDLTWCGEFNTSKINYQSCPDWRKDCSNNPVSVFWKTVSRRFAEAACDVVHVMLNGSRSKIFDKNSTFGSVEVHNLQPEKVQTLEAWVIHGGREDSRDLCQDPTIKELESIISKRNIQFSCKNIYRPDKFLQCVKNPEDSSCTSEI
Description: Inhibition of human CD38 by HPLC analysis.

The test system of test [3] is Schistosoma mansoni. Description: Competitive inhibition of recombinant Schistosoma mansoni NACE by Dixon plot analysis in presence of 1, N6-etheno NAD+. In short, it runs like this:
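Recombinant SmNACE with ε-NAD+ in 10 mM potassium phosphate pH 7.4, 0.05% (w/v) emulphogen, 37 °C. Initial rates are followed fluorometrically as ε-ADP-ribose appears (ex 310 nm, em 410 nm). Three fixed inhibitor concentrations are each combined with ε-NAD+ at 20, 50 and 100 µM, and 1/v is plotted against [I] (Dixon) to assign the inhibition type.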

Test [4] concerns the target ADP-ribosyl cyclase/cyclic ADP-ribose hydrolase 1 (Homo sapiens) (UniProt P28907). Nature of the test: Inhibition of human CD38 at 100 uM by HPLC analysis relative to control. In short, it runs like this: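 Human CD38 with inhibitor at 100 µM, given as percent inhibition. Enzyme activity is measured by HPLC at 20 µM NAD+: isocratic C18 separation (10 mM ammonium phosphate pH 5.5, 1.2% (v/v) acetonitrile, 1 mL/min) with detection at 260 nm, plus radiodetection when [14C]NAD+ is added.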

Test [5] concerns Schistosoma mansoni. Description: Inhibition of recombinant Schistosoma mansoni NACE using 1, N6-etheno NAD+ as substrate at 100 uM by fluorometric analysis relative to control. In short, it runs like this:
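Single-point screen at 100 µM inhibitor against recombinant SmNACE with ε-NAD+ substrate. Initial-rate fluorescence of ε-ADP-ribose is read (ex 310 nm, em 410 nm) at 37 °C in 10 mM potassium phosphate pH 7.4 with 0.05% (w/v) emulphogen, and expressed as percent inhibition.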

Test [6] is described as follows: Selectivity ratio of IC50 for human CD38 to IC50 for recombinant Schistosoma mansoni NACE.
The test system of test [7] is Schistosoma mansoni. Nature of the test: Inhibition of recombinant Schistosoma mansoni NACE using NAD+ as substrate at 100 uM by HPLC analysis relative to control. In short, it runs like this:
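HPLC assay for recombinant SmNACE at 20 µM NAD+ substrate, used where compounds fluoresce on their own. Inhibitor is tested at 100 µM. Products are separated isocratically on a C18 column (10 mM ammonium phosphate pH 5.5, 1.2% (v/v) acetonitrile, 1 mL/min) and detected at 260 nm. In some runs [adenosine-U-14C]NAD+ is added with radiodetection.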

Activity calls are given as the source filed them. The rule behind the calls is not given here.

Take `Cc1occc1C(=O)N/N=C\c1ccc(O)c(O)c1`: the results for the IC50 in test [1] (read-out: IC50) and in test [2] were 88 µM and 109 µM, respectively. The “Inhibition type (Dixon plot)” value in test [3] was “Active”.
As to `Cc1cccc(/C=N\NC(=O)c2ccoc2C)c1O`, the IC50 in test [1] (read-out: IC50) stood at 59 µM. In test [4], this compound had an inhibition of 0%.
For `Cc1occc1-c1nnc(-c2cc(Cl)ccc2O)o1`, the inhibition in test [5] and in test [4] was 0% throughout.
Take `Cc1occc1C(=O)NCCc1ccccc1O`: the IC50 in test [1] (read-out: IC50) is 131 µM.
For `Cc1occc1C(=O)N/N=C\c1cccc(C(C)(C)C)c1O`, the 50% inhibitory concentration (IC50) in test [1] (read-out: IC50) turned out to be 105 µM.
As to `Cc1occc1C(=O)NNCc1ccccc1O`, the IC50 in test [1] (read-out: IC50) came out at 12.3 µM. The compound also had an inhibition in test [4] of 0%.
Turning to `COc1ccccc1/C=N\N(C)C(=O)c1ccoc1C`, the IC50 in test [1] (read-out: IC50) was 513 µM.
Regarding `COc1cc(O)c(/C=N\NC(=O)c2ccoc2C)c(OC)c1`, in test [1] (read-out: IC50), the half-maximal inhibitory concentration (IC50) is 0.19 µM. This compound also showed an inhibition in test [4] of 0%.
As to `C/C(=N/NC(=O)c1ccoc1C)c1ccccc1O`, the IC50 entry in test [1] is reported as “ND(Insoluble)”.
Turning to `Cc1occc1C(=O)N/N=C\c1cccc(Cl)c1O`, the IC50 in test [1] (read-out: IC50) stood at 0.15 µM; in test [2] it was 14 µM. In test [4], this compound yielded an inhibition of 66.7%.
Turning to `Cc1occc1C(=O)NNC(=O)c1cc(Cl)ccc1O`, the IC50 in test [1] (read-out: IC50) turned out to be 0.039 µM. For the same compound, the inhibition in test [4] is 6.7%. Besides, the Ratio IC50 in test [6] is more than 1000. Besides, the “Inhibition type (Dixon plot)” value in test [3] is “Active”.
Turning to `COc1ccc(/C=N\NC(=O)c2ccoc2C)c(O)c1`, the IC50 in test [1] (read-out: IC50) worked out at 0.032 µM. In addition, in test [4], the inhibition is 0%. For the same compound, the Ratio IC50 in test [6] is more than 1000.
Turning to `Cc1occc1C(=O)N(C)/N=C\c1ccccc1O`, the IC50 result in test [1] is “ND(Insoluble)”.
For `Cc1occc1C(=O)N/N=C\c1cccc(O)c1O`, in test [1] (read-out: IC50), the IC50 came out at 8.7 µM. The same compound displayed an inhibition in test [4] of 0%.
On to `COc1ccc(O)c(/C=N\NC(=O)c2ccoc2C)c1`, for which the IC50 in test [1] (read-out: IC50) is 0.045 µM. Moreover, the inhibition in test [4] came to 0%. Further, in test [6], the Ratio IC50 is more than 1000.
With `COc1ccccc1CCNC(=O)c1ccoc1C`, the inhibition in test [5] was 0%.
As to `Cc1occc1C(=O)N/N=C\c1ccccc1`, the results for the IC50 in test [1] (read-out: IC50) and in test [2] were 330 µM and 296 µM, respectively.
Turning to `Cc1occc1C(=O)N/N=C\c1c(O)cc(Cl)cc1Cl`, the IC50 in test [1] (read-out: IC50) worked out at 0.077 µM. This compound also returned an inhibition in test [4] of 0%. In test [6], the Ratio IC50 was more than 1000.
As to `Cc1occc1-c1nnc(-c2ccccc2O)o1`, the inhibition in test [5] and in test [4] was 0% throughout.
On to `COc1ccc(C(=O)NNC(=O)c2ccoc2C)c(O)c1`, for which the IC50 in test [1] (read-out: IC50) amounted to 0.074 µM. Besides, the inhibition in test [4] is 6.7%. In addition, in test [6], the Ratio IC50 was more than 1000. In addition, in test [3], the “Inhibition type (Dixon plot)” value is “Active”.
For the compound `Cc1occc1C(=O)N/N=C\c1ccccc1O`, the IC50 stood at 0.13 µM in test [1] (read-out: IC50) and 430 µM in test [2]. In addition, the inhibition in test [4] was determined as 20%. For the same compound, the Ratio IC50 in test [6] is more than 1000. Also, the “Inhibition type (Dixon plot)” value in test [3] is “Active”.
Regarding `Cc1occc1C(=O)N/N=C\c1cc(Cl)ccc1O`, in test [1] (read-out: IC50), the half-maximal inhibitory concentration (IC50) was 0.033 µM. This compound had an inhibition in test [4] of 0%. The Ratio IC50 in test [6] was more than 1000.
In the case of `COc1cc(/C=N\NC(=O)c2ccoc2C)ccc1O`, the IC50 was 80 µM in test [1] (read-out: IC50) and 103 µM in test [2].
Take `O=C1c2c(O)cc(O)cc2OC(c2ccc(O)c(O)c2)C1O` (racemic): the inhibition in test [5] and in test [7] was more than 40% throughout.
In the case of `COc1ccc(-c2nnc(-c3ccoc3C)o2)c(O)c1`, the inhibition in test [5] and in test [4] was 0% each time.
As for `COc1ccccc1CNNC(=O)c1ccoc1C`, the IC50 in test [1] (read-out: IC50) stood at 11.6 µM. This compound displayed an inhibition in test [4] of 0%.
As for `Cc1occc1C(=O)NNC(=O)c1ccccc1O`, the IC50 is 0.25 µM in test [1] (read-out: IC50) and 120 µM in test [2]. In addition, the inhibition in test [4] was found to be 27.6%.
Take `Cc1cccc(C(=O)NNC(=O)c2ccoc2C)c1O`: in test [1], the concentration for half-maximal inhibition (IC50) entry was “ND(Insoluble)”.
Turning to `COc1ccccc1/C=N\NC(=O)c1ccoc1C`, the IC50 in test [1] (read-out: IC50) was found to be 67 µM. For the same compound, the inhibition in test [4] came to 0%.
For `Cc1occc1C(=O)N/N=C\c1cccc(F)c1O`, the IC50 in test [1] (read-out: IC50) amounted to 0.036 µM; in test [2] it was 26 µM. Besides, in test [4], the inhibition amounted to 27.2%. In test [3], the “Inhibition type (Dixon plot)” value was “Active”.

For the origin of these results see ChEMBL document CHEMBL3421574, “Discovery of Potent Inhibitors of Schistosoma mansoni NAD⁺ Catabolizing Enzyme” (J Med Chem, 2015).
